Screening data: PubChem BioAssay, several laboratories
Shown are actives, neighbours in structure and some others; about 4.1% of the full set was active somewhere.
KCNK3 inh = human KCNK3 channel inhibition, primary screen | O14649 | CHO-KCNK3 thallium flux, FluxOR fluorescence; hits give low values | B-score at 10 µM | 340,000 tested, 0.84% active | AID 602410;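 active = B-score under library mean minus 4 SD, starting fluorescence ratio at most library mean plus 5 SD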;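 also: more negative B-score means stronger inhibition of thallium flux through KCNK3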
KCNQ1 block = human KCNQ1 channel inhibition | AID 2642 | CHO-K1 KCNQ1, FluxOR thallium flux fluorescence; hits give high values | 310,000 tested, 1.3% active | B-score at 10 µM | P51787;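 active = compounds whose thallium flux B-score, printed positive for inhibition, exceeds three library SD while starting fluorescence stays within three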;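 also: channel opened by potassium depolarization with thallium stimulus after 20 min compound exposure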
Target sequence (P51787 whole entry, looked up): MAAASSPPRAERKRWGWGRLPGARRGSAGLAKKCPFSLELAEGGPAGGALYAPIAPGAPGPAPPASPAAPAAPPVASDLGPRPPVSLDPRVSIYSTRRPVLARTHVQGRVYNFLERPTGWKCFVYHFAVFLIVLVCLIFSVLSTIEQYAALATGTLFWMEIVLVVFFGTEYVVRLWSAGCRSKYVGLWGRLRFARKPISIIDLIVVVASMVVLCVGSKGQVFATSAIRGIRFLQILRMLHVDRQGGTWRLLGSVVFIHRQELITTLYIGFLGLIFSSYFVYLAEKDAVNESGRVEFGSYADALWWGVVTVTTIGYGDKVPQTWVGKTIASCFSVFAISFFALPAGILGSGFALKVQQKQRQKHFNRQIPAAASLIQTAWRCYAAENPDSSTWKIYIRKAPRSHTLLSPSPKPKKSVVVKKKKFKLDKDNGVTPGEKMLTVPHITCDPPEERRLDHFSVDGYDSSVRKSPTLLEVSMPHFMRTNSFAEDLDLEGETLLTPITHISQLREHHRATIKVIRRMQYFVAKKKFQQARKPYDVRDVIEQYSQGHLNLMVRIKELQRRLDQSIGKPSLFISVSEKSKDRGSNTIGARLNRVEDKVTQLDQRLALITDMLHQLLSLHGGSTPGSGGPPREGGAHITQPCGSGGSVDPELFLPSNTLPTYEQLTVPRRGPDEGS
hERG rescue = compounds protecting human hERG from proarrhythmic drug block; Q12809; CHO-hERG, FluxOR thallium flux, dofetilide IC70 present; activation (rescue from dofetilide block), less the hit threshold, % at 10 µM; 310,000 tested, 0.51% active;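 active = activation above the mean of controls blocked by dofetilide plus 5 SD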;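 also: thallium influx through hERG after potassium depolarization seen as dye fluorescence rise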
KCNQ1 act = potentiates or activates the human KCNQ1 potassium channel | CHO-K1 KCNQ1, thallium flux FluxOR fluorescence; hits give high values | B-score at 10 µM | 310,000 tested, 0.35% active | AID 2648;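 active = fluorescence ratio B-score, a plate-corrected score, at least three library SD, with initial intensity B-score within 5 SD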
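Material: CHO-K1 cells stably expressing KCNQ1. Medium: assay buffer for compound exposure, DMSO matched across wells. Reagent: K+/Tl+ depolarizing stimulus. Compound dosing: single-concentration screen. Times: 37 °C overnight plating, 90-min dark dye load, 20-min compound pretreatment. Technique: FluxOR Tl+ flux fluorescence.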
KCC2 mod = modulates chloride dependent transport by human KCC2; KCC2 cells, thallium flux FluoZin-2 fluorescence; 190,000 tested, 2.2% active; Q9H2X9; B-score of Tl+ flux slope (higher = more flux/activation; lower = inhibition) at 10 µM;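 active = thallium flux slope and its plate-corrected score both differing from the plate sample mean at a set confidence after two filtering rounds, in either direction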;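 also: slope of fluorescence scaled to starting intensity during 10 to 20 s after thallium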
KCNK9 block = blocks the human KCNK9 two-pore domain potassium channel; Q9NPC2; HEK293 KCNK9, FluxOR thallium flux fluorescence; hits give low values; B-score at 10 µM; 310,000 tested, 1.2% active;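 active = ratio B-score over 3 SD below the library mean, with starting fluorescence within 5 SD of its mean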;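 also: negative B-score means less thallium flux so channel inhibition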
KCNK9 block conf = human KCNK9 inhibitor confirmation. 4,900 tested, 43% active. shares compounds with KCNK9 block. HEK293 KCNK9 cells, FluxOR thallium flux fluorescence. inhibition, % at 10 µM;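 active = thallium signal inhibited by more than 5 SD of the compound-free buffer control wells, on both duplicate plates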
Kir2-1 spec = mouse Kir2.1 off-target activity of KCNK9 modulators; shares compounds with KCNK9 block; 4,900 tested, 4% active; Kir2.1 cells, FluxOR thallium flux fluorescence; inhibition, % at 10 µM;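 active = thallium signal drop more than 5 SD beyond the mean of the no-compound control wells, seen in both duplicate plates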;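 also: signal is fluorescence rise after thallium addition divided by baseline fluorescence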
HEK293 Tl ctr = second check of KCNK9 modulator effects in non-induced HEK293 cells; shares compounds with KCNK9 block; FluxOR thallium flux; inhibition, % at 10 µM; 4,900 tested, 40% active; AID 492997;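 active = thallium signal drop beyond 5 SD of the untreated control mean, on both duplicate plates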
KCNK3 confirm = human KCNK3 channel inhibition, confirmation assay | 2,400 tested, 99% active | ratio percent of control, % at 10 µM | shares compounds with KCNK3 inh | CHO-KCNK3 thallium flux, FluxOR fluorescence; 0% buffer, 100% carvedilol maximal block | AID 651638;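 active = ratio percent of control, averaged over triplicates, above buffer control mean plus 5 SD, cut at about 64% in these data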;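 also: ratio is the fluorescence rise from min to max over baseline after thallium stimulus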
KCNK3 noninduced = KCNK3 inhibitor counter-screen hit in non-induced cells | shares compounds with KCNK3 inh | non-induced KCNK3 parental cells, FluxOR thallium flux; hits give low values | thallium flux ratio (lower = more inhibition) at 10 µM | 2,400 tested, 40% active;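 active = thallium flux ratio, averaged over three wells, more than 5 SD below the buffer control mean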;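 also: host cells are CHO cells without KCNK3 induction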
A number is an active result; i = inactive; nt = no result shown.

SMILES	KCNK3 inh	KCNQ1 block	hERG rescue	KCNQ1 act	KCC2 mod	KCNK9 block	KCNK9 block conf	Kir2-1 spec	HEK293 Tl ctr	KCNK3 confirm	KCNK3 noninduced
CN(C)S(=O)(=O)c1ccc(-c2csnn2)s1	i	i	i	i	i	i	nt	nt	nt	nt	nt
COc1ccc(C(=O)OC(C(=O)c2ccccc2)c2ccccc2)cc1 (stereo not drawn)	-9.6	i	i	i	i	-18.6	77.0%	i	46.5%	115.3	i
O=C(NCc1ccc2c(c1)OCO2)c1ccc(-c2ccc(Cl)cc2)o1	-8.88	i	i	i	i	-8.62	27.0%	i	26.5%	140.3	0.123
CCN(C(=S)NCc1ccccc1)c1cccc2ccccc12	-12.6	i	i	i	i	-18.2	63.5%	i	45.5%	100.7	i
COc1cccc(C(C(=O)NC2CCCC2)N(CCC(C)C)C(=O)CCC(=O)Nc2cc(C)on2)c1 (stereo not drawn)	i	i	i	i	nt	i	nt	nt	nt	nt	nt
Cc1ccc(NC(=O)CCC(=O)NNC(=O)c2ccccc2Cl)c(C)c1	i	i	i	i	i	i	nt	nt	nt	nt	nt
Cc1ccc(S(=O)(=O)N2CCN(CC(=O)Nc3ccnn3C3CCCC3)CC2)cc1	i	nt	nt	nt	nt	nt	nt	nt	nt	nt	nt
CCOCCOC(=O)C(C)Oc1ccc(Oc2nc(Cl)ccc2Cl)cc1 (stereo not drawn)	i	i	i	i	i	i	nt	nt	nt	nt	nt
COc1ccc(COc2ccc3ccc(=O)oc3c2)cc1	-10.2	i	i	i	nt	-11.8	46.5%	i	31.5%	115.3	i
CC1(C)CC(=O)C=C(Nc2ccc(Cl)c(Br)c2)C1	-10	i	i	i	nt	i	nt	nt	nt	114	0.15
COc1ccc2nc(-c3ccccn3)[nH]c2c1	i	i	i	i	nt	i	nt	nt	nt	nt	nt
Cc1cc(C)c2nc(NNC(=O)c3ccc(S(=O)(=O)N4CC(C)CC(C)C4)cc3)sc2c1 (stereo not drawn)	i	i	i	i	i	i	i	i	i	nt	nt
CC(OC(=O)c1ccc(O)cc1)C(=O)Nc1cc(C(F)(F)F)ccc1Cl (stereo not drawn)	-9.81	6	i	i	i	-10.6	i	i	48.5%	138.7	0.123
CC(=O)N(CCC(c1ccccc1)c1ccco1)Cc1cccs1 (stereo not drawn)	-10.5	i	i	i	i	-11.8	56.0%	i	30.5%	93.7	i
CCOc1ccc(N2CC(C(=O)Nc3ccc4c(c3)OCO4)CC2=O)cc1 (stereo not drawn)	i	i	i	i	i	i	i	i	i	nt	nt
COc1ccccc1Oc1ccc(N/C=C/C(=O)c2ccco2)cc1	i	i	i	i	i	i	nt	nt	nt	nt	nt
COC(=O)c1ccc(Oc2nc(C)cc(Oc3ccccc3)n2)cc1	i	i	i	i	i	i	i	i	i	nt	nt
COc1ccc(CN2CCC(CO)(Cc3ccccc3C(F)(F)F)CC2)c(F)c1	i	i	i	i	i	i	i	i	i	nt	nt
Cc1cc(C)c(C)c(S(=O)(=O)N2CCC(C(=O)N3CCN(c4ccc(F)cc4)CC3)CC2)c1C	i	nt	nt	nt	nt	nt	nt	nt	nt	nt	nt
O=C(CNc1ccccc1F)Nc1cccc2ccccc12	-14	i	i	i	nt	-12	49%	i	i	112	0.16
COC(=O)C1=C(C)N=C2SC(C#N)=C(N)N2C1c1ccc(OC)cc1 (stereo not drawn)	-10.5	i	i	i	i	-8.89	50.5%	i	i	111.7	i
COc1ccc(-n2c(CCc3ccccc3)nnc2SCC(=O)c2ccccc2)cc1	i	i	i	i	i	i	i	i	i	nt	nt
CCNC(=O)COC(=O)C1CCN(S(=O)(=O)c2ccc3c(c2)OCCO3)CC1	i	i	i	i	nt	i	nt	nt	nt	nt	nt
COc1ccc(CCNC(=O)C2CCCN(S(=O)(=O)c3ccc(F)cc3)C2)cc1 (stereo not drawn)	i	i	i	i	nt	i	nt	nt	nt	nt	nt
CCCCC(CC)C(=O)Oc1ccc(O)c(C(C)(C)C)c1 (stereo not drawn)	-12	i	i	i	i	-16	74%	i	31%	79	i
SMILES	KCNK3 inh	KCNQ1 block	hERG rescue	KCNQ1 act	KCC2 mod	KCNK9 block	KCNK9 block conf	Kir2-1 spec	HEK293 Tl ctr	KCNK3 confirm	KCNK3 noninduced
CC(=O)N1CCN(c2ccc(NC(=O)c3cccc(Cl)c3)cc2)CC1	i	i	i	i	nt	i	nt	nt	nt	nt	nt
COc1cc(/C=N/NC(=O)c2ccc(Cn3cc([N+](=O)[O-])cn3)o2)cc(Br)c1O	-11	i	i	i	nt	-16	57%	i	35%	99	i
N#Cc1nc(-c2ccccc2)oc1NCCCn1ccnc1	i	i	i	i	i	i	nt	nt	nt	nt	nt
CC(O)CNc1nc2sc3c(c2c(=O)n1CCc1ccccc1)CCCCC3 (stereo not drawn)	i	i	i	i	i	i	i	i	i	nt	nt
O=C(Nc1nc2c(F)cccc2s1)C1CC1	i	i	i	i	nt	i	nt	nt	nt	nt	nt
COc1ccc(C2SCC(=O)N2c2nnc(C34CC5CC(CC(C5)C3)C4)s2)cc1 (stereo not drawn)	i	i	i	i	i	i	nt	nt	nt	nt	nt
CC(=O)Nc1ccc(C(=O)OCC(=O)Nc2ccccc2F)cc1	i	i	i	i	i	i	nt	nt	nt	nt	nt
Cc1cccc(C)c1OCC(=O)Nc1oc(-c2ccccc2)c(-c2ccccc2)c1C#N	i	i	i	i	i	-17	32%	i	24%	119	0.15
Cc1cc(/C=C2\C(=N)N3N=C(S(C)(=O)=O)SC3=NC2=O)c(C)n1Cc1ccccc1	i	i	i	i	i	i	i	i	i	nt	nt
Cc1ccc(S(=O)(=O)N2CCN(C(=O)c3cc(-c4cccs4)nn3-c3ccccc3)CC2)cc1	i	i	i	i	nt	i	nt	nt	nt	nt	nt
COc1cc(/C=C(\C#N)c2nc3ccccc3n2C)cc(OC)c1O	-9.4	7	i	i	-6.9	i	nt	nt	nt	118	0.15
COc1cccc2cc(CC(=O)c3ccc(C)c(C)c3)c(=O)oc12	i	i	i	i	nt	i	nt	nt	nt	nt	nt
O=C(/C(N=Nc1cccc(C(F)(F)F)c1)=C(/O)c1cccs1)C(F)(F)F	i	10	i	i	i	-8.8	i	i	i	67	i
Cc1ccc(NC(=O)CN(Cc2ccco2)Cc2ccccc2O)cc1C	-12	6	i	i	nt	-15	72%	i	42%	134	0.15
